{
  "source": "ChEMBL document CHEMBL4152184",
  "about": "“NB 06: From a simple lysosomotropic aSMase inhibitor to tools for elucidating the role of lysosomes in signaling apoptosis and LPS-induced inflammation” (Eur J Med Chem, 2018)",
  "key": {"[1]": {"tested_on": "MONO-MAC-6", "experiment": "Upregulation of CXCL3 mRNA expression level in human MONO-MAC-6 cells at 5 uM incubated for 30 mins measured after 2 hrs by oligonucleotide array hybridization assay relative to control", "assay_type": "functional"}, "[2]": {"tested_on": "MONO-MAC-6", "experiment": "Downregulation of ICAM1 mRNA expression level in human MONO-MAC-6 cells at 5 uM incubated for 30 mins measured after 4 hrs by oligonucleotide array hybridization assay relative to control", "assay_type": "functional", "procedure,_shortened": "(§1)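 Total RNA was isolated, transcribed and labeled with DY-647 dye, then co-hybridized with DY-548-labeled cDNA from untreated cells on an inflammation oligonucleotide chip (780 gene probes). Differential expression >1.5 was taken as significant.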"}, "[3]": {"tested_on": "MONO-MAC-6", "experiment": "Downregulation of CXCL2 mRNA expression level in LPS-stimulated human MONO-MAC-6 cells at 5 uM preincubated for 30 mins followed by LPS stimulation measured after 6 hrs by oligonucleotide array hybridization assay (reference value: 9.41)", "assay_type": "functional", "procedure,_shortened": "as §1"}, "[4]": {"tested_on": "MONO-MAC-6", "experiment": "Downregulation of TNFalpha mRNA expression level in human MONO-MAC-6 cells at 5 uM incubated for 30 mins measured after 6 hrs by qRT-PCR method relative to control", "assay_type": "functional"}, "[5]": {"tested_on": "MONO-MAC-6", "experiment": "Downregulation of IL-6 mRNA expression level in human MONO-MAC-6 cells at 5 uM incubated for 30 mins measured after 6 hrs by qRT-PCR method relative to control", "assay_type": "functional"}, "[6]": {"tested_on": "MONO-MAC-6", "experiment": "Upregulation of CXCL2 mRNA expression level in LPS-stimulated human MONO-MAC-6 cells at 5 uM preincubated for 30 mins followed by LPS stimulation measured after 2 hrs by qRT-PCR method (reference value: 4.77)", "assay_type": "functional"}, "[7]": {"tested_on": "MONO-MAC-6", "experiment": "Downregulation of CCL20 mRNA expression level in human MONO-MAC-6 cells at 5 uM incubated for 30 mins measured after 6 hrs by oligonucleotide array hybridization assay relative to control", "assay_type": "functional", "procedure,_shortened": "as §1"}, "[8]": {"biological_target": "T1, Sphingomyelin phosphodiesterase (Homo sapiens) (UniProt P17405)", "T1 sequence (whole entry)": "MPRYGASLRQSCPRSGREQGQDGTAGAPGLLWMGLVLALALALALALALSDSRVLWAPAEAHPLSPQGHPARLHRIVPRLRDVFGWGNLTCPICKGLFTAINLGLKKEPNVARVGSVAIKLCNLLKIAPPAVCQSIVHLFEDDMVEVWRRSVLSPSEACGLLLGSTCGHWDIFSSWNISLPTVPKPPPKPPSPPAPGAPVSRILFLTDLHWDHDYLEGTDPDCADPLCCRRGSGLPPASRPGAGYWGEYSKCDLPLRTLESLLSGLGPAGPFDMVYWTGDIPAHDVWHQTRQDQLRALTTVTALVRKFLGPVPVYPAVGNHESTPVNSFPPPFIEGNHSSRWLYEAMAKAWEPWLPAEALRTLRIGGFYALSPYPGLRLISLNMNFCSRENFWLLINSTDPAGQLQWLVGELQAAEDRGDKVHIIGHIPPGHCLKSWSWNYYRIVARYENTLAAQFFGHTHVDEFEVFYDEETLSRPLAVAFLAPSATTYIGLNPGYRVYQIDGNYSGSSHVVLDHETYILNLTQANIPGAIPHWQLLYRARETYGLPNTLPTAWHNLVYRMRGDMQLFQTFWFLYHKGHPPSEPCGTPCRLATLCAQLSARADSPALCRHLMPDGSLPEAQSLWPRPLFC", "experiment": "Inhibition of mmLDL-stimulated acid sphingomyelinase in human PBMC lysates at 100 uM preincubated for 30 mins followed by mmLDL stimulation measured after 4 hrs by YO-PRO-1/Hoechst 33342 staining based assay"}, "[9]": {"tested_on": "MONO-MAC-6", "experiment": "Upregulation of CXCL2 mRNA expression level in LPS-stimulated human MONO-MAC-6 cells at 5 uM preincubated for 30 mins followed by LPS stimulation measured after 4 hrs by oligonucleotide array hybridization assay (reference value: 13.17)", "assay_type": "functional"}, "[10]": {"tested_on": "MONO-MAC-6", "experiment": "Upregulation of CXCL2 mRNA expression level in LPS-stimulated human MONO-MAC-6 cells at 5 uM preincubated for 30 mins followed by LPS stimulation measured after 1 hr by oligonucleotide array hybridization assay (reference value: 1.42)", "assay_type": "functional"}, "[11]": {"biological_target": "T1, Sphingomyelin phosphodiesterase (Homo sapiens)", "experiment": "Inhibition of TNFalpha-stimulated acid sphingomyelinase in human PBMC lysates at 2 to 50 uM preincubated for 30 mins followed by TNFalpha stimulation measured after 4 hrs by YO-PRO-1/Hoechst 33342 staining based assay"}, "[12]": {"tested_on": "MONO-MAC-6", "experiment": "Upregulation of CCL4 mRNA expression level in LPS-stimulated human MONO-MAC-6 cells at 5 uM preincubated for 30 mins followed by LPS stimulation measured after 4 hrs by oligonucleotide array hybridization assay (reference value: 18.52)", "assay_type": "functional"}, "[13]": {"tested_on": "MONO-MAC-6", "experiment": "Decrease in inflammation-related genes in LPS-stimulated human MONO-MAC-6 cells preincubated for 30 mins followed by LPS stimulation measured after 6 hrs by microarray analysis", "assay_type": "functional, cell-based", "procedure,_shortened": "as §1"}, "[14]": {"tested_on": "MONO-MAC-6", "experiment": "Downregulation of CXCL2 mRNA expression level in human MONO-MAC-6 cells at 5 uM incubated for 30 mins measured after 6 hrs by oligonucleotide array hybridization assay relative to control", "assay_type": "functional", "procedure,_shortened": "as §1"}, "[15]": {"tested_on": "MONO-MAC-6", "experiment": "Upregulation of IL23A mRNA expression level in human MONO-MAC-6 cells at 5 uM incubated for 30 mins measured after 1 hr by qRT-PCR method relative to control", "assay_type": "functional"}, "[16]": {"tested_on": "MONO-MAC-6", "experiment": "Downregulation of TNFalpha mRNA expression level in human MONO-MAC-6 cells at 5 uM incubated for 30 mins measured after 4 hrs by qRT-PCR method relative to control", "assay_type": "functional"}, "[17]": {"biological_target": "T2, Acid ceramidase (Homo sapiens) (UniProt Q13510)", "T2 sequence (whole entry)": "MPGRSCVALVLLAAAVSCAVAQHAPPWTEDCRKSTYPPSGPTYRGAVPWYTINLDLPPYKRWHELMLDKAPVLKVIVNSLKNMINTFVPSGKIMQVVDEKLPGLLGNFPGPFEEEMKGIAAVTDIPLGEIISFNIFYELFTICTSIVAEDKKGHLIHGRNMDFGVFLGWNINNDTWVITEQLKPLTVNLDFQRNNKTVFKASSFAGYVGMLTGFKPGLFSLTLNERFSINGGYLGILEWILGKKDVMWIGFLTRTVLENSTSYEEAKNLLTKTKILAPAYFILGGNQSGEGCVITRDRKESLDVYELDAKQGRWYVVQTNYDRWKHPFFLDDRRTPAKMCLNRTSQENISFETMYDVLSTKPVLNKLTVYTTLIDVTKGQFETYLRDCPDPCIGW", "experiment": "Inhibition of mmLDL-stimulated acid ceramidase in human PBMC assessed as ratio of C24:1-ceramide/lipid phosphate level at 10 uM preincubated for 30 mins followed by mmLDL stimulation measured after 4 hrs by HPLC method (reference value: 1.16)", "assay_type": "cell-based", "procedure,_shortened": "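Human macrophages from primary culture were preincubated 30 min with 10 µM compound. They were then stimulated 4 h with mmLDL (54 µg/mL), TNFalpha (3 ng/mL) or exogenous C6-ceramide (10 µM), or left unstimulated. Individual ceramide species (C16 and C24:1) were quantified in the cell lipid extracts.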"}, "[18]": {"tested_on": "MONO-MAC-6", "experiment": "Downregulation of IL-6 mRNA expression level in LPS-stimulated human MONO-MAC-6 cells at 5 uM preincubated for 30 mins followed by LPS stimulation measured after 1 hr by qRT-PCR method (reference value: 1)", "assay_type": "functional"}},
  "note": "Activity calls are given as the source filed them. The rule behind the calls is not given here.",
  "data": [
    {"smiles": "COc1ccc(CCN(C)CCCn2c3ccccc3c3ccccc32)cc1", "values": [
      {"measurement": "fold change (FC)", "setting": "[1]", "value": 1.25},
      {"measurement": "fold change (FC)", "setting": "[2]", "value": 1.57},
      {"measurement": "fold change (FC)", "setting": "[3]", "value": 1.01},
      {"measurement": "fold change (FC)", "setting": "[4]", "value": 2.08},
      {"measurement": "fold change (FC)", "setting": "[5]", "value": 46.64},
      {"measurement": "fold change (FC)", "setting": "[6]", "value": 5.03},
      {"measurement": "fold change (FC)", "setting": "[7]", "value": 5.68},
      {"measurement": "inhibition", "setting": "[8]", "value": "Active"},
      {"measurement": "fold change (FC)", "setting": "[9]", "value": 5.82},
      {"measurement": "fold change (FC)", "setting": "[10]", "value": 1.14},
      {"measurement": "inhibition", "setting": "[11]", "value": "Active"},
      {"measurement": "fold change (FC)", "setting": "[12]", "value": 8.04},
      {"measurement": "Activity", "setting": "[13]", "value": "Active"},
      {"measurement": "fold change (FC)", "setting": "[14]", "value": 5.44},
      {"measurement": "fold change (FC)", "setting": "[15]", "value": 1.01},
      {"measurement": "fold change (FC)", "setting": "[16]", "value": 2.86},
      {"measurement": "Ratio", "setting": "[17]", "value": 2.45},
      {"measurement": "fold change (FC)", "setting": "[18]", "value": 1.17}
    ]}
  ]
}
